Efflux pump inh = inhibitors of Candida antifungal efflux pumps expressed in yeast; 330,000 tested, 0.44% active; S. cerevisiae Candida pump triplex, Nile Red efflux; inhibition, % at 10 µM; AID 485275;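 active = plate passing quality check with inhibition over a set limit, or well fluorescence over plate mean plus 4 SD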;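 also: Nile Red retained in pooled yeast measured as flow cytometry median fluorescence; 0% = buffer negative control and 100% = Enniatin B positive control; higher means more Nile Red kept so more efflux inhibition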
AHR activator = activates the human aryl hydrocarbon receptor. activation, % at 5 µM. 320,000 tested, 2.5% active. AID 2796. P35869. AHR-responsive luciferase reporter cells, luminescence; in the data active = activation above about 47%;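 also: 0% = vehicle wells and 100% = reference agonist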
TbMetRS inhib = blocks T. brucei methionyl-tRNA synthetase activity | purified T. brucei MetRS, ATP depletion, Kinase-Glo luminescence | inhibition, % at 11.9 µM | 360,000 tested, 0.4% active | AID 624268;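 active = inhibition above a per-plate cutoff of the control wells' mean inhibition plus 3 SD, cut at about 5.5% in these data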;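 also: 0% = DMSO wells median and 100% = median of wells with control inhibitor compound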
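Assay system: T. brucei methionyl-tRNA synthetase, purified | Medium: HEPES buffer with MgCl2, KCl, DTT, spermine, BSA, pyrophosphatase | Compound: 11.9 µM single point | Incubation: 15 min enzyme-compound preincubation, 2 h reaction, 10 min detection, 25 °C | Measured by: Kinase-Glo luciferase luminescence reporting remaining unconsumed ATP | Measure: % inhibition normalized to control-well medians | Replication: Singlicate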
SMARCA2 activ = increases SMARCA2 function in MMTV reporter cells | MG213 cells, MMTV-luciferase reporter, dexamethasone, overnight | activation, % at 9.1 µM | 370,000 tested, 1% active; in the data active = activation above about 7.8%;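 also: 0% = vehicle wells and 100% = reference activator wells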
H9c2 TAG inh = inhibitors of triacylglycerol accumulation; inhibition, % at 12.5 µM; AID 651582; 230,000 tested, 0.66% active; H9c2 cells, Nile Red lipid (TAG) fluorescence; cells loaded with 200 µM oleic acid;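 active = pattern-corrected inhibition of lipid staining of at least 50% with the nuclear-stain viability signal not falling by more than 50%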;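 also: 0% = DMSO wells and 100% = triacsin C control wells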
TbMetRS confirm = confirmation of Trypanosoma brucei MetRS inhibitors | shares compounds with TbMetRS inhib | T. brucei MetRS enzyme, luminescence (ATP depletion) | inhibition, % at 11.9 µM | 1,400 tested, 93% active | AID 624412; in the data active = inhibition above about 7%
Jurkat tox = Jurkat T cell cytotoxicity for MetRS hits | inhibition, % at 8.3 µM | shares compounds with TbMetRS inhib | Jurkat cells viability, ATP luminescence | AID 624413 | 1,400 tested, 12% active; in the data active = inhibition above about 15%;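 also: 0% = vehicle and 100% = reference inhibitor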
Tb MetRS inh FP = orthogonal test for Trypanosoma brucei MetRS inhibitors; shares compounds with TbMetRS inhib; purified T. brucei MetRS, fluorescence polarization; inhibition, % at 11.9 µM; 1,400 tested, 44% active; AID 651607; in the data active = inhibition above about 17%;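 also: 0% = vehicle wells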
* hit, by the source's call; . = no result given. Most compounds without a hit are left out; they make up all but 4.1% or so of the library.

SMILES	Efflux pump inh	AHR activator	TbMetRS inhib	SMARCA2 activ	H9c2 TAG inh	TbMetRS confirm	Jurkat tox	Tb MetRS inh FP
NC(=O)Nc1ccc(C(=O)OCC(=O)c2c[nH]c3ccccc23)cc1	0	29	0	1	2	.	.	.
CCCCC(=O)N1CCC(NS(=O)(=O)c2ccc3c(c2)CCN3C(C)=O)CC1	.	.	.	-5	.	.	.	.
COC(=O)C1=C(C)N(C)C(=NCc2cc(OC)c(OC)c(OC)c2)NC1c1ccc(Cl)cc1 (stereo not drawn)	.	.	.	-5	.	.	.	.
CCc1ccc(C(=O)NNc2cc(Cl)cc(Cl)c2)cc1	0	9	15*	2	-25	39*	2	19*
Cc1nc2nc(SCc3nc4ccccc4[nH]3)[nH]c2cc1Br	0	26	13*	-2	-1	18*	0	12
Cc1cc(C)c(S(=O)(=O)Nc2ncn[nH]2)c(C)c1	0	.	0	6	3	.	.	.
Cc1ccc2nc(-c3sc4nc(C)ccc4c3N)[nH]c2c1	0	2	-3	5	33	.	.	.
C[C@@H]1COc2cccc(NCCO)c2S(=O)(=O)N1	.	.	.	-5	.	.	.	.
CCCCN1C[C@H](CSC)[C@@H](CC(=O)Nc2ccc(Br)cc2)C1=O	.	.	37*	-3	2	54*	8	25*
COc1cccc(-c2cnc(C(O)c3cc(Cl)cc(Cl)c3)[nH]2)c1 (stereo not drawn)	.	.	54*	-3	-3	78*	1	57*
COc1cccc(-c2nnc(NC(=O)c3ccco3)s2)c1	0	3	0	4	.	.	.	.
C=CCn1c(NCc2cc(Cl)ccc2O)nc2ccccc21	0	5	13*	-2	.	25*	0	9
COc1cccc(CC(Cc2nc3ccccc3[nH]2)c2nc3ccccc3[nH]2)c1 (stereo not drawn)	0	38	9.3*	4	-9	12*	5	5
Cc1ccc(NC(=O)C2CCCN(S(=O)(=O)c3ccc4[nH]c(=O)ccc4c3)C2)cc1C (stereo not drawn)	0	1	2	-2	17	.	.	.
CCN(CC)C(=O)CC[C@H]1CC[C@]2(CCCN(C3CCCCC3)C2)O1	.	.	.	-3	.	.	.	.
CCc1ccc(N2CC(C(=O)Nc3ccc(S(=O)(=O)Nc4ncccn4)cc3)CC2=O)cc1 (stereo not drawn)	0	1	0	2	.	.	.	.
Cc1ccc(C2c3c(n[nH]c3C)C(=O)N2c2ccccc2)cc1 (stereo not drawn)	.	.	.	3	.	.	.	.
O=C(CNC(=O)c1ccc(Br)cc1)N/N=C/c1ccc[nH]1	0	8	23*	0	3	47*	10	22*
CCCCN(C=O)c1c(CC)nc2c(OCC(=O)C(C)(C)C)cccn12	.	.	0	-5	0	.	.	.
Cc1ccc(-c2cnc(C(O)c3cc(F)cc(Cl)c3)[nH]2)cc1 (stereo not drawn)	.	.	10*	-2	-2	39*	2	14
COc1cc(CN2CCN(Cc3c[nH]c4ccccc34)CC2CCO)cc(OC)c1 (stereo not drawn)	0	.	0	-2	3	.	.	.
Cc1ccc2[nH]c3c(NCc4ccco4)ncnc3c2c1	-1	57*	45*	-2	.	54*	28*	26*
O=C(CN1C(=O)/C(=C2/SC(=S)N(CCS(=O)(=O)O)C2=O)c2ccccc21)Nc1cccc(C(F)(F)F)c1	0	2	42*	-2	8	14*	5	2
O=C(N=Nc1c(O)[nH]c2ccc(Br)cc12)c1ccccc1-n1cccc1	0	22	8.6*	-3	.	26*	76*	12
C[C@H](O)[C@@H]1CN2CCc3c([nH]c4c(-c5ccc6c(c5)OCO6)cccc34)[C@@H]2C[C@@H]1N(C)C(=O)c1ccco1	.	.	.	0	.	.	.	.
SMILES	Efflux pump inh	AHR activator	TbMetRS inhib	SMARCA2 activ	H9c2 TAG inh	TbMetRS confirm	Jurkat tox	Tb MetRS inh FP
N#Cc1nc(COc2ccc(Cl)cc2)oc1NCc1ccc2c(c1)OCO2	0	12	5.7*	-2	-1	9.8*	1	12
Cc1ccc2nc(C3CCN(S(=O)(=O)c4ccc5ccccc5c4)CC3)[nH]c2c1	0	9	48*	-4	.	69*	4	36*
Cc1[nH]nc(Nc2ccccc2)c1[N+](=O)[O-]	0	20	0	-4	7	.	.	.
CCCC(=O)N1CCC[C@]2(CC[C@H](CCC(C)=O)O2)C1	.	.	.	1	.	.	.	.
S=C(N/N=C/c1cccc2ccccc12)Nc1cccc(Cl)c1	0	48*	5.8*	-2	1	0	5	3
CO[C@@H]1CN(C)C(=O)c2cc(NC(=O)Nc3cc(F)ccc3F)ccc2OC[C@H](C)N(C(=O)c2cnccn2)C[C@@H]1C	.	.	6.2*	-3	.	14*	0	1
O=S(=O)(c1ccccc1Br)N(Cc1cn(CC2CCCCC2)nn1)C1CC1	.	.	.	-2	.	.	.	.
Cc1cccc(OCC(=O)Nc2nc(-c3ccncc3)cs2)c1	0	-4	0	0	13	.	.	.
O=c1[nH]c(CSc2ncc(C(F)(F)F)cc2Cl)nc2ccccc12	0	4	53*	-1	8	77*	11	54*
CNC(=S)NNC(=O)c1ccc(=O)n(Cc2cccc(C(F)(F)F)c2)c1	0	1	6.1*	-1	.	13*	-2	3
C[C@@H]1CN([C@@H](C)CO)C(=O)CCCn2nncc2CO[C@H]1CN(C)CC1CC1	.	.	.	-3	.	.	.	.
O=C(NCc1nc2ccccc2[nH]1)C1=C[C@H](c2ccc(C(F)(F)F)cc2)C[C@H](OCc2ccc(CO)cc2)O1	0	21	18*	-2	0	49*	-3	30*
CC(=O)N1CCc2cc(S(=O)(=O)NCCC(=O)N(C)C3CCCCC3)ccc21	.	.	.	-7	.	.	.	.
COC(=O)c1cc(-c2ccc(C)cc2)c(=O)n2c1CCC2	.	.	.	-3	.	.	.	.
